Experimental data from ChEMBL document CHEMBL3244105, “Antiparasitic agents. 3. Synthesis and anthelmintic activities of novel 2-pyridinyl-5-isothiocyanatobenzimidazoles” (1979).
Calls of active or inactive are those of the source. The rule behind the calls is not given here.

Experiments:
[1] = system: Rodentolepis nana; assay: Anthelmintic activity against Hymenolepis nana infected in CF1 mouse assessed as clearance of worm burden assessed as clearance of worm burden at 0.2% dosed through diet for 4 days dosed 16 days post infection by press-plate technique; type: functional
Outline: (§1)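 Primary oral mouse screen. Compound was given mixed in the diet. Tapeworm (taeniacidal) and N. dubius nematode activity were each scored as percent clearance of worms.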

[2] = system: gastrointestinal nematodes (Ovis aries); assay: Anthelmintic activity against gastrointestinal nematodes infected in sheep assessed as reduction of fecal egg count at 50 mg/kg, po measured up to 7 days relative to control; parameters: scale not given: the % may be the effect or the level left
[3] = system: Heligmosomoides polygyrus; assay: Nematocidal activity against Nematospiroides dubius infected in CF1 mouse assessed as clearance of worm burden at 0.2% dosed through diet for 4 days dosed 16 days post infection by press-plate technique; type: functional; outline: as §1
[4] = system: gastrointestinal nematodes (Ovis aries); assay: Anthelmintic activity against gastrointestinal nematodes infected in sheep assessed as reduction of fecal egg count at 200 mg/kg, po measured up to 7 days relative to control; parameters: scale not given: the % may be the effect or the level left
[5] = system: gastrointestinal nematodes (Ovis aries); assay: Anthelmintic activity against gastrointestinal nematodes infected in sheep assessed as reduction of fecal egg count at 25 mg/kg, po measured up to 7 days relative to control; parameters: scale not given: the % may be the effect or the level left
[6] = system: gastrointestinal nematodes (Ovis aries); assay: Anthelmintic activity against gastrointestinal nematodes infected in sheep assessed as reduction of fecal egg count at 43 mg/kg, po measured up to 7 days relative to control; parameters: scale not given: the % may be the effect or the level left
[7] = system: Moniezia; assay: Anthelmintic activity against Moniezia sp. infected in sheep assessed as reduction of fecal egg count; type: functional
[8] = system: Taenia pisiformis; assay: Anthelmintic activity against Taenia pisiformis infected in dog assessed as reduction of fecal egg count; type: functional, organism-based
[9] = system: Heligmosomoides polygyrus; assay: Nematocidal activity against Nematospiroides dubius infected in CF1 mouse assessed as clearance of worm burden at 0.03% dosed through diet for 4 days dosed 16 days post infection by press-plate technique; type: functional, organism-based; outline: as §1
[10] = system: Rodentolepis nana; assay: Anthelmintic activity against Hymenolepis nana infected in CF1 mouse assessed as clearance of worm burden at 0.03% dosed through diet for 4 days dosed 16 days post infection by press-plate technique; type: functional, organism-based; outline: as §1

Row | SMILES | Activity [1] | Activity [2] | Activity [3] | other results
1 | Cc1cccc(-c2nc3cc(N=C=S)ccc3[nH]2)n1 | 75% | 52% | inactive | –
2 | S=C=Nc1ccc2[nH]c(-c3ccccc3)nc2c1 | 100% | 0% | inactive | –
3 | Cl.S=C=Nc1ccc2[nH]c(-c3ccccn3)nc2c1 | 75% | 95% | – | –
4 | S=C=Nc1ccc2[nH]c(-c3cccnc3)nc2c1 | 100% | – | inactive | Activity [4]: 71%
5 | S=C=Nc1cccc2[nH]c(-c3ccccn3)nc12 | 25% | 83% | inactive | –
6 | S=C=Nc1ccc2[nH]c(-c3ccccn3)nc2c1 [listing 1 of 2 here] | 100% | 100% | – | Activity [5]: 11%; Activity [4]: 100%
7 | S=C=Nc1ccnc(-c2nc3cc(N=C=S)ccc3[nH]2)c1 | 0% | 0% | inactive | –
8 | S=C=Nc1ccc2[nH]c(-c3cc(Cl)ccn3)nc2c1 | 75% | 0% | inactive | –
9 | [O-][n+]1ccccc1-c1nc2cc(N=C=S)ccc2[nH]1 | 100% | – | inactive | Activity [6]: 9%
10 | S=C=Nc1ccc2[nH]c(-c3ccncc3)nc2c1 | 0% | 0% | inactive | –
11 | S=C=Nc1ccnc(-c2nc3ccccc3[nH]2)c1 | 50% | 0% | inactive | –
12 | Cc1ccc(S(=O)(=O)O)cc1.S=C=Nc1ccc2[nH]c(-c3ccccn3)nc2c1 | 100% | 0% | – | –
13 | COc1ccnc(-c2nc3cc(N=C=S)ccc3[nH]2)c1 | 75% | 0% | inactive | –
14 | c1ccc(-c2nc3ccccc3[nH]2)nc1 | 0% | 28% | inactive | –
15 | c1ccc(-c2nc3ccccc3[nH]2)cc1 | 25% | 17% | inactive | –
16 | Cn1c(-c2cccc[n+]2C)nc2cc(N=C=S)ccc21.[I-] | 0% | – | inactive | –
17 | S=C=Nc1ccc2[nH]c(-c3ccccn3)nc2c1 [listing 2 of 2 here] | – | – | inactive | Activity [7]: inactive; Activity [8]: inactive
18 | S=C=Nc1ccc2[nH]c(-c3cscn3)nc2c1 | 100% | – | 90% | –
19 | Cc1ccnc(-c2nc3cc(N=C=S)ccc3[nH]2)c1 | 25% | 0% | inactive | –
20 | CCCCc1ccc2[nH]c(NC(=O)OC)nc2c1 | – | – | – | Activity [9]: Active; Activity [10]: Active
21 | S=C=Nc1cc2nc(-c3ccccn3)[nH]c2cc1Cl | 50% | 15% | inactive | –
